Tests used:
[1] = Stability of the compound in simulated human gastric juices up to 1500 mins by HPLC analysis; format: ADME, Gastric juice; conditions: 25 h
[2] = Metabolic stability in brain heart infusion medium up to 24 hrs by HPLC analysis; format: ADME, tissue-based
In short: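 Prodrug was incubated in BHI medium without bacteria under anaerobic conditions at pH 7.4 and 37 °C. Aliquots were taken at 0, 2, 4, 6 and 24 h and centrifuged at 10,000 rpm for 10 min. Supernatants were stored at −20 °C, then analysed by an HPLC method that resolves BHI components from prodrug and activation byproducts; n = 3.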

Clostridium perfringens [3] = assay: Prodrug activation in Clostridium perfringens assessed as prednisolone release under anaerobic conditions at 50 uM up to 24 hrs by HPLC analysis; format: organism-based
In short: (§1)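 C. perfringens grown overnight on brain heart infusion (BHI) agar, then colonies were suspended in BHI broth to OD600 0.9–1.1. Compound incubated in the suspension under anaerobic conditions, pH 7.4, 37 °C, with a no-bacteria BHI control. Aliquots taken at 0, 2, 4, 6 and 24 h and centrifuged at 10,000 rpm for 10 min. Supernatants were stored at −20 °C, then HPLC for prodrug and released parent drug (n = 3).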

[4] = Stability of the compound in simulated human duodenal fluid up to 1500 mins by HPLC analysis; format: ADME; conditions: 25 h
Clostridium perfringens [5] = assay: Prodrug activation in Clostridium perfringens assessed as celecoxib release under anaerobic conditions at 50 uM up to 24 hrs by HPLC analysis; format: organism-based; in short: as §1
Caco-2 = assay: Apparent permeability from apical to basolateral side of human Caco2 cells; format: ADME, cell-based
In short: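 Transport measured across the epithelial monolayer. Samples were drawn from the acceptor reservoir at 0, 30, 60 and 120 min, and fresh buffer was added each time to keep the volume constant. The donor solution was sampled at 120 min. Caffeine was run in two wells in the apical-to-basolateral direction as a routine control.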

| Compound | Stability [1] | Stability [2] | Drug metabolism (Clostridium perfringens [3]) | Stability [4] | Drug metabolism (Clostridium perfringens [5]) | Papp (Caco-2) |
| --- | --- | --- | --- | --- | --- | --- |
| C[C@]12C=CC(=O)C=C1CC[C@@H]1[C@@H]2[C@@H](O)C[C@@]2(C)[C@H]1CC[C@]2(O)C(=O)COC(=O)Cc1ccccc1[N+](=O)[O-] | Stable | Stable | Active | Stable | – | – |
| Cc1ccc(-c2cc(C(F)(F)F)nn2-c2ccc(S(=O)(=O)NC(=O)CCc3ccccc3)cc2)cc1 | – | Stable | – | – | Not Active | – |
| CCCC1O[C@@H]2C[C@H]3[C@@H]4CCC5=CC(=O)C=C[C@]5(C)[C@H]4[C@@H](O)C[C@]3(C)[C@]2(C(=O)COC(=O)CCc2ccccc2[N+](=O)[O-])O1 (stereo not given in full) | Stable | Stable | Not Active | Stable | – | impermeable |
| C[C@]12C=CC(=O)C=C1CC[C@@H]1[C@@H]2[C@@H](O)C[C@@]2(C)[C@H]1CC[C@]2(O)C(=O)COC(=O)CCc1ccccc1[N+](=O)[O-] | Stable | Stable | Active | Stable | – | – |
| CCCC1O[C@@H]2C[C@H]3[C@@H]4CCC5=CC(=O)C=C[C@]5(C)[C@H]4[C@@H](O)C[C@]3(C)[C@]2(C(=O)COC(=O)Cc2ccccc2[N+](=O)[O-])O1 (stereo not given in full) | Stable | Stable | Active | Stable | – | permeable |
| Cc1ccc(-c2cc(C(F)(F)F)nn2-c2ccc(S(=O)(=O)NC(=O)Cc3ccccc3[N+](=O)[O-])cc2)cc1 | Stable | Stable | – | Stable | – | permeable |
| C[C@]12C=CC(=O)C=C1CC[C@@H]1[C@@H]2[C@@H](O)C[C@@]2(C)[C@H]1CC[C@]2(O)C(=O)COC(=O)CCc1ccccc1 | – | Stable | Not Active | – | – | – |
| Cc1ccc(-c2cc(C(F)(F)F)nn2-c2ccc(S(=O)(=O)NC(=O)CCc3ccccc3[N+](=O)[O-])cc2)cc1 | Stable | Stable | – | Stable | – | permeable |

Source: ChEMBL document CHEMBL2331264, “A nitrophenyl-based prodrug type for colorectal targeting of prednisolone, budesonide and celecoxib” (Bioorg Med Chem Lett, 2013)
